Compound activity from PubChem.
HUVEC prolif 384: inhibitors of HUVEC proliferation, primary screen, cell-based, 384-well. viability, % at 10 µM (by protocol). CellTiter-Glo luminescence, 72 h; stronger effect = lower value. 86,000 tested, 1.1% active;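 active = viability at or below 30%; inactive = viability above 30%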
H69AR inhibit: proliferation blockers of H69AR lung cancer cells, primary screen, cell-based, human, 86K library; H69AR lung tumor viability, ATP luminescence, 72 h; stronger effect = lower value; viability, % at 10 µM; 85,000 tested, 6% active; AID 598, 2007;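 active = viability at or below 40%; inactive = viability above 40%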;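 note: multidrug resistant small cell line overexpressing MRP-1 efflux transporter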
Fibroblast inh: antiproliferative effect on LL 47 fibroblasts – human, LL 47 cells, CellTiter-Glo luminescence, primary screen; AID 719, 2007; 85,000 tested, 1.1% active; viability, % at 10 µM; LL 47 human lung fibroblast viability, ATP luminescence; stronger effect = lower value;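 active = viability at or below 50% in the single dose screen; inactive = viability above 50%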;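 note: compound exposure lasted 72 h before the ATP readout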
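Test system: LL 47 human lung fibroblasts / Incubation: 72 h compound exposure at 37 °C after overnight plating / Technique: luminescent ATP detection, CellTiter-Glo / Compound dosing: 0.1% DMSO in all compound wells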
Jurkat tox 60K: cytotoxicity toward Jurkat T cells, primary screen, cytotoxicity control, cell-based, Jurkat E6.1, 60K MLSMR library; Jurkat E6.1 viability, ATP luminescence, 48 h; inhibition, % at 4 µM; 56,000 tested, 1.2% active; AID 463, 2006;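 active = inhibition above the mean inhibition of all tested compounds plus 3 SD, cut at about 28% in these data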
Hits are given with their value; 0 = inactive; - = no result shown. The list is not random: actives were taken first. Their share in the collection is about 6.4%.

SMILES	HUVEC prolif 384	H69AR inhibit	Fibroblast inh	Jurkat tox 60K
c1ccc(-c2csc3ncn4cnnc4c23)cc1	0	0	0	0
CCc1nnc(NC(=O)CSc2nccn2-c2cccc(C)c2C)s1	0	18.3	0	0
CCC1Oc2ccccc2N(CC(=O)Nc2ccc(OC)cc2OC)C1=O (configuration not stated)	0	0	0	-
O=C(Cc1ccccc1)Nc1nc2ccccc2[nH]1	0	0	0	0
c1ccc(-c2nc(NCCCN3CCOCC3)c3ccccc3n2)cc1	0	26	0	0
Cc1ccnc(NC2c3ccccc3C(=O)N2Cc2ccccc2Cl)c1 (configuration not stated)	0	0	0	0
CCc1nnc(NC(=O)CSc2nccn2-c2cc(C)cc(C)c2)s1	0	22.1	0	0
CCCCC(=O)Nc1cccc(-c2nnc(-c3ccccc3)o2)c1	0	0	0	0
COCCOC(=O)c1c(C)nc(SCC(=O)Nc2cccc3ccccc23)c(C#N)c1-c1ccco1	0	11.3	0	-
Cc1ccc(-c2noc(-c3cccs3)n2)cc1	0	40.0	0	0
O=C(Nc1ccc2c(c1)OCO2)c1cnn2c(C(F)(F)F)cc(-c3ccco3)nc12	0	27	0	0
CC(=O)N1CCN(c2ccccc2NC(=O)COc2cc(C)ccc2C(C)C)CC1	0	35	0	0
O=C(CSc1ncnc2c1oc1ccccc12)Nc1nc2ccccc2s1	15.5	13.1	0	-
Cc1ccc(C(=O)n2c3ccccc3c3ccccc32)cc1	0	17.6	46.2	-
CCn1cc(C(=O)NCc2ccc(Cl)cc2)c(=O)c2cc(S(=O)(=O)N3CCOCC3)ccc21	0	29.9	0	0
Cc1cc(NC(=O)CSc2nc3c(c(=O)n2-c2ccc(Cl)cc2)SCC3)no1	0	0	0	-
CCCCOc1ccc(C(=O)NC)cc1	0	0	0	0
CN(C)S(=O)(=O)c1cccc(N=c2scc(-c3ccc4c(c3)NC(=O)CO4)n2CC2CCCO2)c1 (configuration not stated)	0	34.4	0	-
CCOC(=O)c1c(C)c(C(=O)Nc2ccc3c(c2)OCCO3)c(C)n1C	0	0	0	0
Cc1cccc2c1N(CCCOc1ccccc1)C(=O)C2=O	0	0	0	-
CCOC(=O)C(C)Sc1nc(-c2ccc(OC)cc2)nc2c1c(=O)n(C)c(=O)n2C (configuration not stated)	0	0	0	0
Cc1ccc(CC(=O)N2CCN(c3ccccn3)CC2)cc1	0	0	0	-
Brc1ccc(Nc2nc3ccccc3n3nnnc23)cc1	0	35.8	0	-
Cc1ccccc1S(=O)(=O)Cc1ccc(C(=O)N2CC(C)CC(C)C2)o1 (configuration not stated)	0	0	0	0
Cc1ccc(N(Cc2ccc(C(=O)NC3CCCCC3)cc2)S(C)(=O)=O)cc1C	0	19.2	0	-
SMILES	HUVEC prolif 384	H69AR inhibit	Fibroblast inh	Jurkat tox 60K
CCCCOc1ccc(CC(=O)NO)cc1	0	4.8	0	-
O=C(NCCc1ccccc1F)C1CCCN1S(=O)(=O)c1ccc2ccccc2c1 (configuration not stated)	0	0	0	-
Cc1ccc(C(=O)COC(=O)CCC(=O)NC2CCCCC2)cc1C	0	0	0	-
Cc1nc2ccccn2c1/C(O)=C1\C(=O)C(=O)N(CCCN(C)C)C1c1ccc(Cl)cc1 (configuration not stated)	0	0	0	0
Cc1nc(NC2=NCN(CCN3CCOCC3)CN2)nc2c(C)cccc12	0	0	0	0
CC(C)(C)NS(=O)(=O)c1ccc(CCC(=O)NCc2ccc3c(c2)OCO3)cc1	0	0	0	-
CCn1c(-c2ccc(N(C)C)cc2)nc2ccccc21	0	0	0	50
NC(=O)Nc1ccc(F)cc1	0	0	0	-
C1CSC2(N1)C1CC3CC2CC(C1)C31NCCS1 (configuration not stated)	0	0	0	-
Cc1ccc(Nc2nc(N)nc(CN3CCN(Cc4ccc5c(c4)OCO5)CC3)n2)cc1Cl	0	14.0	0	0
Cc1cc(OCCOCCNC(C)C)cc(C)c1Cl	0	28	0	-
Nc1nc(SCC(=O)N2CCCc3ccccc32)n(-c2ccccc2)n1	0	0	0	0
COc1ccc(C(=O)c2ccc(N3CCN(C(=O)c4ccc(F)cc4)CC3)c(F)c2)cc1Br	0	36	0	-
CNCCCC1c2ccccc2C=Cc2ccccc21	0	0	0	-
Cc1ccc(C2CC2C(=O)NNC(=S)Nc2cccc(Cl)c2)cc1 (configuration not stated)	0	17	0	-
CC(=O)NNc1ccc(C(F)(F)F)cc1[N+](=O)[O-]	0	0	0	-
O=C(NC1CC1)c1cccc(Nc2ccc(-c3ccc4c(c3)OCCO4)nn2)c1	0	31.6	0	0
Cc1ccc(-n2nc(C(=O)NCc3ccc(C)o3)c3c4ccccc4n(C)c3c2=O)cc1	0	0	0	-
COc1ccc(OC)c(C2CC(=O)c3c([nH]c(C(=O)OC(C)C)c3C)C2)c1 (configuration not stated)	0	27.8	0	98.4
Cn1c(=O)[nH]c(=O)c2c1nc(N1CCC(Cc3ccccc3)CC1)n2Cc1ccccc1	0	19.6	0	0
O=C(O)C[CH2][Ge](=[O])[O][Ge](=[O])[CH2]CC(=O)O	0	0	0	-
Cc1cnc(NC(=O)c2cc3c(C)nn(-c4ccccc4)c3s2)s1	0	26.1	0	-
CCOC(=O)c1[nH]c(C)c(C(=O)Nc2cc(Cl)ccc2C)c1C	0	24.5	0	88.3
O=C(c1cnn(-c2ccccc2)c1-n1cccc1)N1CCN(C2CCCCC2)CC1	0	0	0	0
Cc1nc2c3cc(Cl)ccc3n(CCN3CCCCC3)c2s1	0	26	49	-
SMILES	HUVEC prolif 384	H69AR inhibit	Fibroblast inh	Jurkat tox 60K
CCOC(=O)c1ccc(Nc2nc(C(=O)OCC)nc3ccccc23)cc1	0	37.7	0	-
CCn1c(SCc2ccccc2)nnc1-c1ccc(S(=O)(=O)N2CCCCC2)cc1	0	26.1	0	0
CCCn1c(SCC(=O)N2c3ccc(F)cc3CCC2C)nnc1-c1ccccn1 (configuration not stated)	0	0	0	-
COC(=O)c1ccc(Oc2cc(C)nc(SC)n2)cc1	0	30.1	0	65.2
CC(=Nc1ccccc1)C1=C(O)COC1=O	0	0	0	-
O=C(c1ccco1)N1CCN(C2CCCC2)CC1	-	-	-	0
O=C(Nc1ccc2nc(-c3ccco3)[nH]c2c1)c1cccs1	0	39.7	0	0
CCCn1c2ccc(/C(C)=N\O)cc2c2cc(/C(C)=N/O)ccc21	0	27.1	0	-
COc1ccc(CC(NC(C)=O)C(=O)NC2CCN(S(=O)(=O)c3ccccc3)CC2)cc1OC (configuration not stated)	0	0	0	0
C=C(C)C1Cc2c(C)nn(-c3cc(C)c4ccccc4n3)c2C1 (configuration not stated)	0	0	0	-
CSc1nc(-c2ccco2)nn1C(=O)c1ccc(Cl)cc1	0	0	0	-
O=S(=O)(c1ccc(Oc2ccccc2)cc1)N1CCOCC1	0	0	0	0
CCN(CC)S(=O)(=O)c1ccc2oc(SCC3CN=C(c4ccc(OC)cc4)S3)nc2c1 (configuration not stated)	0	0	0	0
N#C/C(=C1\C(=O)Nc2c(Cl)cc(Cl)cc21)c1nnc2n1CCCCC2	0	35.5	0	-
CCn1ncc(C2=NOC(C(=O)NCc3ccc(Cl)cc3)C2)c1C (configuration not stated)	0	37	0	92
